B1: tRNA (parent)
chain: GUUCCGUUGGCGUAAUGGUAACGCGUCUCCCUCCUAAGGAGAAGACUGCGGGUUCGAGUCCCGUACGGAACG

Variants at the floor of the assay were thinned out.

This series covers variants of B1. The series is described as follows: yeast fitness relative to wild type (ratio to wild type); higher = fitter; tRNA-Arg(CCU), competitive growth, 37 C, YPD. An outline of the steps:
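Variants of the tRNA-Arg(CCU) gene, chemically synthesised with a 3% per-site mutation rate at 69 sites, were placed at the native genomic locus in Saccharomyces cerevisiae. The pooled strains were competed in YPD at 37°C for 24 hours in six parallel replicates. Gene amplicons from the start population and from each end population were read by 100-nucleotide paired-end sequencing. Darwinian fitness relative to wild type came from changes in genotype frequencies; genotypes needed ≥ 100 starting reads, and estimates < 0.5 were set to 0.5.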
On to GUUCUGUUGGCGUAAUGGUAACGCGUCUCCCUGCUAAGGAGAAGACUGAGGGUUCGAGUCCCGUACGGACCG [C5U C33G C49A A70C], for which the yeast fitness is ≤ 0.5. In the case of GUUCAGUGGGCGUAAUGGCAACGCGUCUCCCUCCUAUGGAGAAGACUGCGACUUCGAGCCCCGUACGGAACG [C5A U8G U19C A37U G51A G52C U59C] it was ≤ 0.5. In the case of GUUCCAUUGGCGUAAUGGUAUCGCGUCUCCCUCCUAAGGAGAAGACUGCGGGUUCGAGUCCCGUACGGAACG [G6A A21U] it was 0.659. GUUCCGUUGGUGUAAUGGUAAUGCGUCUCCCUCCUAAGGAGAAGACUGCGGGUUCGAGUCCCGUACAGAACG [C11U C22U G67A]: the yeast fitness stood at 0.586. To GUUCCGUUGGCGUUAUGGUACCGCGUCUUCCUCCUAAGGAGAAGACUGCGGGUUCGAGUCCCGUACGGAACG [A14U A21C C29U] belongs 0.538; to GUUCCGUUGCCGUAAUGGUAACGCGUCUCCCUCCUAGGGAGAAGACUGCGGAUUGGAGUCCCGUACGGAACG [G10C A37G G52A C55G], 0.567; to GUUCCGUUGGCGUAAUGGUAGCGCGUCUCCCUCCUAAGGAGUAGACUGUGGGUUCGAGUCCCGUACAGAACG [A21G A42U C49U G67A], ≤ 0.5.

For the variant GUUCCGUUGGCGUAAUGGUAACGCGUCUCCCUCCUAAGGAGAAGACUGCGGGUUCGAGUCCCCUACGGACCG [G63C A70C], the yeast fitness stood at 0.744. In the case of GUUGCGUUCGCGUAAUGGUAACGCGUCUCCCUCCUAAGGAAAAGACUGCGGGUUUGAGACCCGUACGGAACG [C4G G9C G41A C55U U59A] it was ≤ 0.5; in that of GUUCCGUUGGCGUAAUGAUAACGCGUCUCCCUCUUAAGGAGAAGACUGCGGGUUCGAGUCCCGUACAGAACG [G18A C34U G67A], ≤ 0.5. In the case of GUUCCGUUGGCGUGAUGGUAUCGCGUCUCCCUCCUAAGGAGAAGACUGCGGGUUCGAGACCCGUACGGAACG [A14G A21U U59A] it was ≤ 0.5; in that of GUUCCGUUGGCGUUGUGGUAACGCGUCUCCCUCCUAAGGAGAAGACUGCGGGGUCGAGUCCCGUACGGAACG [A14U A15G U53G], ≤ 0.5. In the case of GUUCCGUUGGCGUAAUGGUCACGUGUCUCCCUCCUAAGGAGUAGACUGCGGGUUCGAGCCCUGUACGGAACG [A20C C24U A42U U59C C62U] it was ≤ 0.5. Turning to GUACCGUUGGCGUAAUGGUAACGCGUCUCCCUCCUAGGGAGGAGACUGCAGGUUUGAGUCCCGCACGGAACG [U3A A37G A42G G50A C55U U64C], the yeast fitness was ≤ 0.5. To GUUCCGUUAGCGUAAUGGUAACGCGUUUCCCUCCUAAGGAGAAGACUGCGGGUUCAAGUCCCGUACAGAACG [G9A C27U G56A G67A] belongs ≤ 0.5.

As to GUUCCGUUGGCGUAAUGGUAACGCGUCUCCCUCCUGAGGAGGAGACUGCGGGUUCGAGUCCCGUACGGAGCG [A36G A42G A70G], the yeast fitness was found to be 0.54.

As for GUUCCGUUGGCGUAAUGGUAACGCGUCUCCCUCCUAAGGAGAAGACUGCGGGUUCGAGUCCCGUGCGCAACG [A65G G68C], the yeast fitness was 0.859. Turning to GUUCCGUUGGCGUAAUGGUAACGCGUCUCACUCCAAAGGAGAAGACUGCGGGUUCGAGUCCCGUACGGAACG [C30A U35A], the yeast fitness was found to be 0.569.

Take GUUCCGUUGGCGUAAUGGUAACGCGUCUCCCCCCUAAGGAGAAGUCUGCGGGUUCGAGUCCCGUACGGAACG [U32C A45U]: the yeast fitness amounted to 0.942. To GUUCCGUUGGCGUAAUGGUAACGCGUCUCCCUCGUAAGGAGAAGACUGCGGGUUCGAGUCCCGUACGAAACG [C34G G68A] belongs 0.586.

As for GUUCCGUUGGCGUAAUGGUAACCCGUCUCCCUCCUAAGGAGAAGACUGCGGGUUCAGGUCCCGUACGGAACG [G23C G56A A57G], the yeast fitness was ≤ 0.5. GUUCCGUUGGCGUAAUGGUAACGCGUCUCCCUCCUAAGGAGAAGACCGCGGGUUCGAGUCUCGUUUGGAACG [U47C C61U A65U C66U]: the yeast fitness is ≤ 0.5. To GUUUCGUUGGCGUAAUGGUAAGGCGUCUCCCUCCUAAGGAGAAGACUGCGGGUUCAAGUCCCGUACGGAACG [C4U C22G G56A] belongs 0.76; to GUUCCGUUGGCAUAAUGGUUACGCGUCUCCCUCCUAAGGAGAAGACUGCGGGUUCGAGUCCCGUACGGAACG [G12A A20U], 0.831.

Take GUUCCGUUGGCGUAAUGGUAACGCAUCUCCCUCCUAAGGAGAAGACUGCGGGUUCGAGUCCCGUACGGAACG [G25A]: the yeast fitness was 0.984. To GUUCCAUUGGCGUAAUGGUAAGGCGUCUCCCUCCCAAGGAGAAGACUGCGGGUUGGAGUCCCGUACGGAACG [G6A C22G U35C C55G] belongs ≤ 0.5.

For GUUCCGUUGGCGUAAUGGUAACGCGUCUCCCUCCUAAGGAGAAGACUGCGGCUUCGAGUCCGGUACGGAACG [G52C C62G], the yeast fitness was determined as 0.646. On to GUUCCGUUGGCGCAAUGGUAACGCGUCUCACUCCUAAGGAGAAGACUGCGGGUUCGAGUCCCGUACGGAACG [U13C C30A], for which the yeast fitness amounted to 0.825. Turning to GUUCCGUUGGCGUAAUGGUAACGCGUCUCCCUCCUAAGGAGAAGACUGCGGGUUCGAGACCCGUACGGAUCG [U59A A70U], the yeast fitness is 0.91.

On to GUUCCGUUGGCGUAAUGGUAACGUGUCUCCCUUCUAAGGAGAACACUGCGGGUUCGAGUCCCGUACGGAACG [C24U C33U G44C], for which the yeast fitness came out at 0.633. On to GUUACGUUGGGGUAAUGGUAACGCGUCUCCCUCCUAAGGUGAAGUCUGCGGGUUCGAGUCCCGUACGGAACG [C4A C11G A40U A45U], for which the yeast fitness is ≤ 0.5. To GUUCUGUUGGCGUAAUGGUAAGGCGUCUACCUCCUAAGGAGAAGUCUGCGGGUUCGAGUCCCGUACGGAACG [C5U C22G C29A A45U] belongs 0.627; to GUUCGGUGGGCGUAAUGGUAACGCGUCUCCCUCCUAAGGAGAAGACUGCGGGUUCGAGUCCCGUACGGAACG [C5G U8G], 0.527; to GUUCCAUUGGCGUAAUGGUACCGCGUCUCCCUCCUAAGGAGAAGACAGCGGGUUCGAGUCCCGUACGGAGCG [G6A A21C U47A A70G], ≤ 0.5. Consider GCUCCGUUGGCGUAAUGGUAACGCGUCUCCCUCCUAAGGAGAAGACUGCAGGUUCGAGUCCCGUACGCAACG [U2C G50A G68C], for which the yeast fitness is 0.556.

For GUUCCGUUGGCGUAAUGGUAACGCGACUCCCUCCUAAGCAGAAGACUGCGGGUUCGAGUCCCGUACGGAACG [U26A G39C], the yeast fitness is 0.751. In the case of GCUCCGUUGGCGUAAUGGUAACGCGUCUCCCCCCAAAGGAGAAGACUGCGGGUUCAAGUCCCGUACGGAACG [U2C U32C U35A G56A] it was ≤ 0.5. Regarding GUUCCGUUGGCGUAAAGGUAACGCGUCUCCCUCUUAAAGAGUAGACUGCGGGUUCGAGUCCCGUACGGAACG [U16A C34U G38A A42U], the yeast fitness was ≤ 0.5.

(Values after the RNAGym collection of RNA variant scans (doi:10.1126/science.aae0568).)
